Measurements published in ChEMBL document CHEMBL1132449, “Pyrroloquinoxaline derivatives as high-affinity and selective 5-HT(3) receptor agonists: synthesis, further structure-activity relationships, and biological studies” (J Med Chem, 1999).

Legend:
[1] = target: T1, Serotonin 3 (5-HT3) receptor (Rattus norvegicus, UniProt P35563+Q9JJ16); assay: Binding affinity against 5-hydroxytryptamine 3 (5-HT3) receptor from rat cortical homogenate using [3H]zacopride as radioligand
T1 sequence (P35563 whole entry): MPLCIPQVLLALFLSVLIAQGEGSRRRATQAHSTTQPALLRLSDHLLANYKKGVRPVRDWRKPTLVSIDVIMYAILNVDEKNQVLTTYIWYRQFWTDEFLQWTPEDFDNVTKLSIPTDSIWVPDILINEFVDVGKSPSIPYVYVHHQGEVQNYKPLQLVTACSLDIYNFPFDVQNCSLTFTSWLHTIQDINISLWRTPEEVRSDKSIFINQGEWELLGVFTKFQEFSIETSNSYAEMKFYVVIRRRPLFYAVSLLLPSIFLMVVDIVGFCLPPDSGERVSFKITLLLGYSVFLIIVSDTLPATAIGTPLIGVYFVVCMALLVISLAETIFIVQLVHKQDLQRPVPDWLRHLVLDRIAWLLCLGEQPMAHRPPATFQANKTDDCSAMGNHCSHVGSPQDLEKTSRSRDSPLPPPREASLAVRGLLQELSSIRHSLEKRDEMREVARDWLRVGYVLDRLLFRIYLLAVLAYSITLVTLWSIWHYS
T1 sequence (Q9JJ16 whole entry): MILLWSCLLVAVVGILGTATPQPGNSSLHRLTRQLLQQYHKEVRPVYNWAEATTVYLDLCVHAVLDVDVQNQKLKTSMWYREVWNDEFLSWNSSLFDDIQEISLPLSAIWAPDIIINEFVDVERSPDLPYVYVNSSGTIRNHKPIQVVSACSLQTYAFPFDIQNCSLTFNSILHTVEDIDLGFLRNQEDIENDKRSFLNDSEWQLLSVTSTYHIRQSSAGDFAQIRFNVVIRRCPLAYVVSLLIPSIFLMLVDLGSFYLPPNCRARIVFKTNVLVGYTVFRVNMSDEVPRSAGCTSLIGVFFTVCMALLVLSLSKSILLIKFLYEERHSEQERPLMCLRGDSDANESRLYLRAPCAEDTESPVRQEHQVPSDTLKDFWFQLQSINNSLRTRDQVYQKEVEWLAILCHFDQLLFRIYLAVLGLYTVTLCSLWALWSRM
Outline: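 Male rat cortices, stored at -80 °C, were homogenized in ice-cold 25 mM Tris HCl pH 7.4 and spun at 50000g. Membranes were preincubated 10 min at 37 °C, washed, and resuspended with 10 µM pargyline (10 mg tissue/sample). They were incubated with 0.4 nM (final) [3H]zacopride for 30 min at 25 °C, filtered through PEI-treated GF/B and counted. IC50 came from dose-inhibition curves, mean ± SEM of three determinations.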

[2] = target: T1, Serotonin 3 (5-HT3) receptor; assay: The compound was tested for binding affinity against 5-hydroxytryptamine 3 receptor from NG108-15 cells using [3H]zacopride as radioligand; format: cell-based
Outline: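 NG108-15 cells were grown in DMEM with 10% inactivated FCS plus HAT at 37 °C, 10% CO2, harvested by shaking and pelleted. About 420 000 cells/sample in 50 mM Tris HCl pH 7.5 with 25 mM NaCl were incubated with 0.4 nM (final) [3H]zacopride for 60 min at 25 °C, then filtered and counted. IC50 is mean ± SEM of three determinations.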

[3] = target: 5-hydroxytryptamine receptor 2A (Rattus norvegicus, UniProt P14842); assay: The compound was tested for the binding affinity against 5-hydroxytryptamine 2A receptor using [3H]ketanserin as radioligand.
[4] = target: T2, 5-hydroxytryptamine receptor 2C (Rattus norvegicus, UniProt P08909); assay: The compound was tested for the binding affinity against 5-hydroxytryptamine 2C receptor using [3H]Mesulergine as radioligand.
T2 sequence (P08909 whole entry): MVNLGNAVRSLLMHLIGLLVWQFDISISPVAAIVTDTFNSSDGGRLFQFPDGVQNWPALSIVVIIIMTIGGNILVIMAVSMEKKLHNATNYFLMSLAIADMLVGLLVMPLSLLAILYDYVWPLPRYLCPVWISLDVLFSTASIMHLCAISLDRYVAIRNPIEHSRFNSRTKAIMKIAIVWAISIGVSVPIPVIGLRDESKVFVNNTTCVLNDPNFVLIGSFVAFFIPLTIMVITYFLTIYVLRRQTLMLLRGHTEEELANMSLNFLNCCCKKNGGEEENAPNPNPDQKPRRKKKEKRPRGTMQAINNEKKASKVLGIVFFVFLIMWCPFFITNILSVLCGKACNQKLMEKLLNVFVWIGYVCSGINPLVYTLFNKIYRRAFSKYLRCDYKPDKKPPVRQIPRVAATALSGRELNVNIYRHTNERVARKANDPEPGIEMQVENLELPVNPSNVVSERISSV

NG108-15 [5] = assay: The compound was tested for efficacy against 5-Hydroxytryptamine 3 receptor by measuring [14C]guanidinium uptake on NG108-15 cells; PA=Partial agonist; format: functional, cell-based; conditions: filed as partial agonist
Outline: (§1)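 NG108-15 cells, grown 2 days, were washed in HEPES saline pH 7.4. They were exposed 10 min at 37 °C to buffer (135 mM NaCl, 10 mM guanidinium) with […] [14C]guanidinium, 1 mM 5-HT, […] and/or 8 drug concentrations. Cells were washed in ice-cold choline buffer, dissolved in NaOH and counted by scintillation. Assays run in triplicate.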

[6] = target: T1, Serotonin 3 (5-HT3) receptor; assay: The compound was tested for the binding affinity against 5-hydroxytryptamine 3 receptor using [3H]zacopride as radioligand.; format: protein-complex assay
[7] = target: Serotonin 3 (5-HT3) receptor; assay: Effective concentration against 5-Hydroxytryptamine 3 receptor by measuring [14C]guanidinium uptake on NG108-15 cells.; format: functional, cell-based
NG108-15 [8] = assay: The compound was tested for efficacy against 5-Hydroxytryptamine 3 receptor by measuring [14C]guanidinium uptake on NG108-15 cells.; A = Agonist; format: functional, cell-based; conditions: filed as agonist; outline: as §1
[9] = target: 5-hydroxytryptamine receptor 1B (Rattus norvegicus, UniProt P28564); assay: The compound was tested for the binding affinity against 5-hydroxytryptamine 1B receptor using [3H]5-HT as radioligand.
[10] = target: T3, 5-hydroxytryptamine receptor 1A (Rattus norvegicus, UniProt P19327); assay: The compound was tested for the binding affinity against 5-hydroxytryptamine 1A receptor using [3H]8-OH-DPAT as radioligand.
T3 sequence (P19327 whole entry): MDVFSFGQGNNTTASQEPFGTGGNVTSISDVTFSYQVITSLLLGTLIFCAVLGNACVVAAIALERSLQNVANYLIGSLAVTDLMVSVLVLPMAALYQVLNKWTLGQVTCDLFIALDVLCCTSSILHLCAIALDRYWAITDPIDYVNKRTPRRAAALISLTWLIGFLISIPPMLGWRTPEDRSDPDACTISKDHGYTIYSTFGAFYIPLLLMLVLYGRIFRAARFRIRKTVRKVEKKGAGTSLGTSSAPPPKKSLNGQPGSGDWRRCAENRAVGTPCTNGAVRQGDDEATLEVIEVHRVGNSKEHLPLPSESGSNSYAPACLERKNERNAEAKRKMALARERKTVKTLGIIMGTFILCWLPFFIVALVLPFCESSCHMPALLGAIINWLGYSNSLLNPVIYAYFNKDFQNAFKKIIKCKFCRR

[11] = target: 5-hydroxytryptamine receptor 4 (Cavia porcellus, UniProt O70528); assay: The compound was tested for the binding affinity against 5-hydroxytryptamine 4 receptor using [3H]GR-113808 as radioligand.
Sequence of 5-hydroxytryptamine receptor 4 (O70528 whole entry): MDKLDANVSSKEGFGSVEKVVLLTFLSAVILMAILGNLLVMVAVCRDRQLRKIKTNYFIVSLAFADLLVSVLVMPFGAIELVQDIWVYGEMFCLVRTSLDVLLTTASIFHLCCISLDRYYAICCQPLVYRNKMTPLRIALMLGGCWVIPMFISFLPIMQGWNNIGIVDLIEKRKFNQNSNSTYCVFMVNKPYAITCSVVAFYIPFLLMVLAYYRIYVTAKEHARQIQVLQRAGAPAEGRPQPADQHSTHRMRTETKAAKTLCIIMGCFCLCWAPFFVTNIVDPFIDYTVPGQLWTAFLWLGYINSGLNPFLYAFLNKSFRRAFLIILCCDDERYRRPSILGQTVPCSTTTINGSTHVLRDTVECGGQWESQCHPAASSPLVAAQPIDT

Sequence of 5-hydroxytryptamine receptor 2A (P14842 whole entry): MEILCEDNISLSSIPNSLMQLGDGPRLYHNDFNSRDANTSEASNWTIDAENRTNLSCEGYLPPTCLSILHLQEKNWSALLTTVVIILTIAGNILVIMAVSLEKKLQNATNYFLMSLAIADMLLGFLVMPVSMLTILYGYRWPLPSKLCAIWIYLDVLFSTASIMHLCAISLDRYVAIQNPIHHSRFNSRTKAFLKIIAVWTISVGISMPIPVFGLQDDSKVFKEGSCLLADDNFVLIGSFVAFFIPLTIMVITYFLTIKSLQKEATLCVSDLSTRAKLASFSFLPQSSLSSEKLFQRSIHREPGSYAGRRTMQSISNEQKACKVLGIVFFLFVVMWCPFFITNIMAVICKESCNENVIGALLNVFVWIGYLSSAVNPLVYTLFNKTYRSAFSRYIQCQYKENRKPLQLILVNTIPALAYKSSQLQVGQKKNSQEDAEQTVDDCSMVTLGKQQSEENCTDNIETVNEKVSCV
Sequence of 5-hydroxytryptamine receptor 1B (P28564 whole entry): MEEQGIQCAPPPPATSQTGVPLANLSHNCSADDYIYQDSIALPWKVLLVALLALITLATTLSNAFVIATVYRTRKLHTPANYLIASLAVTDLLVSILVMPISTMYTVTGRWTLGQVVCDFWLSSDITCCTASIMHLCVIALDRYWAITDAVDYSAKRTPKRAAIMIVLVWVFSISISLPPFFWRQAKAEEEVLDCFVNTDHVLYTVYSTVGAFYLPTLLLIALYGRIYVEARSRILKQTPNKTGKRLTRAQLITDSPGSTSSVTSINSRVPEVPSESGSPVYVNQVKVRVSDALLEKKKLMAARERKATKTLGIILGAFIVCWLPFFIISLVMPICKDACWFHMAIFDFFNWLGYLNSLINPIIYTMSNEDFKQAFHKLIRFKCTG

With `CN1CCN(c2nc3cc(Cl)c(Cl)cc3n3cccc23)CC1` the IC50 [1] was 0.097 µM.

`O=C(O)CN1CCN(c2nc3cccc(F)c3n3cccc23)CC1` gave an IC50 [1] of 0.92 µM.

`CN1CCN(c2nc3cccnc3n3cccc23)CC1` gave an IC50 [1] of 0.001 µM and an IC50 [2] of 0.0054 µM.

`c1ccc2nc(N3CCNCC3)ccc2c1` [QUIPAZINE] gave an IC50 [1] of 0.0038 µM, a Ki [3] of 0.794 µM and a Ki [4] of 0.316 µM. The Efficacy (NG108-15 [5]) was “Partial agonist” and the Ki [6] was 0.00631 µM.

In the case of `CN1CCN(c2nc3cc(F)ccc3n3ccnc23)CC1`, the EC50 [7] is reported as 0.0072 µM, the IC50 [1] is reported as 0.0052 µM and the Efficacy (NG108-15 [8]) is reported as “Agonist”.

With `Cc1ccc2c(c1)nc(N1CCN(Cc3ccccc3)CC1)c1cccn12` the IC50 [1] was 0.024 µM.

`CN1CCN(c2nc3ccccc3c3ccnn23)CC1` was tested, and the EC50 [7] was 0.0027 µM, the IC50 [1] was 0.0016 µM and the Efficacy (NG108-15 [8]) was “Agonist”.

Work on `Cc1ccc2c(c1)nc(N1CCNCC1)c1cccn12` yielded an IC50 [1] of 0.0164 µM.

With `Fc1cccc2nc(N3CCN(CC4N=NN=N4)CC3)c3cccn3c12` the IC50 [1] was 0.69 µM.

For `c1cnc2nc(N3CCNCC3)c3cccn3c2c1`, the IC50 [1] was 0.0031 µM.

Compound `Cc1cc2nc(N3CCNCC3)c3cccn3c2cc1C` has an IC50 [1] of 0.113 µM.

For `Fc1ccc2c(c1)nc(N1CCN(Cc3ccccc3)CC1)c1cccn12`, the EC50 [7] was 0.0042 µM, the IC50 [1] was 0.013 µM and the Efficacy (NG108-15 [5]) was “Partial agonist”.

For `c1csc(CN2CCN(c3nc4cccnc4n4cccc34)CC2)c1`, the Ki [9] was 3.98 µM, the IC50 [1] was 0.0036 µM and the Ki [3] was 1.58 µM. For the same compound, the Ki [4] was over 10 µM, the Ki [10] was over 10 µM and the Ki [11] was over 10 µM. It also gave an IC50 [2] of 0.0064 µM and a Ki [6] of 0.00316 µM.

In the case of `Fc1ccc2c(c1)nc(N1CCN(Cc3ccco3)CC1)c1cccn12`, the EC50 [7] is reported as 0.0066 µM, the IC50 [1] is reported as 0.011 µM and the Efficacy (NG108-15 [5]) is reported as “Partial agonist”.

`OCCN1CCN(c2nc3cccnc3n3ccnc23)CC1` gave an IC50 [1] of 0.038 µM.

Work on `Cc1[nH]c2ccc(O)cc2c1CCN` yielded a Ki [6] of 0.2 µM.

`CN1CCN(C2=NC=CN3CCN=C23)CC1` was tested, and the IC50 [1] was 3.65 µM.

With `Cc1cccc2nc(N3CCN(Cc4ccccc4)CC3)c3cccn3c12` the EC50 [7] was 0.012 µM, the IC50 [1] was 0.0088 µM and the Efficacy (NG108-15 [8]) was “Agonist”.

`CN1CCN(c2nccn3cccc23)CC1` showed an IC50 [1] of 1.93 µM.

With `Fc1ccc2c(c1)nc(N1CCN(Cc3cccs3)CC1)c1cccn12` the IC50 [1] was 0.012 µM.
